The target of assay [1] is GABA-A receptor; anion channel. The assay is described as follows: Displacement of [3H]diazepam binding in rat brain membranes. Type of assay: cell membranes. In general terms: Loss of bound radioactivity is the signal in a displacement assay; it reports binding, not function.
Assay [2] concerns Mus musculus. The assay is described as follows: Effective dose required to prevent convulsions in mice after iv administration of 70 mg/kg of metrazole compound in antipentylene tetrazole test. It is filed as functional. In a few lines:
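Male CF-1 mice, 50–54 days old, tested by a modified Everett–Richards method. Metrazole 70 mg/kg is given iv, and convulsions are scored.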

Assay [3] is filed under the species Mus musculus. In words: Effective dose required for […] in mice in rotarod test. It is filed as functional. (In general: In the rotarod test animals must keep their balance on a rotating rod.)

Broadly, the IC50 is the point on the concentration scale where inhibition reaches its midpoint. Higher therefore signals weaker potency. Usually ED50 stands for the midpoint of the dose-response relation. A lower ED50 goes with greater potency.

Each structure is given as a SMILES string.

For `OC1N=C(c2ccccc2Cl)c2cc(Cl)ccc2-c2ncncc21` (centres undefined), the IC50 in assay [1] was 6.4 nM. The ED50 is 0.74 mg/kg in the assay on Mus musculus [2] and 4.8 mg/kg in the assay listed under Mus musculus [3].

In turn, `Clc1ccc2c(c1)C(c1ccccc1Cl)=NCc1cncnc1-2` came in with an IC50 in assay [1] of 1.7 nM. Moreover, the ED50 in the assay on Mus musculus [2] stood at 0.59 mg/kg; in the assay filed under Mus musculus [3], 1.4 mg/kg.

`Oc1ccc(C2=NCc3cncnc3-c3ccc(Cl)cc32)c(Cl)c1`: the IC50 in assay [1] turned out to be 100 nM. The ED50 is greater than 100 mg/kg with Mus musculus [2] and greater than 1000 mg/kg in the assay filed under Mus musculus [3].

With `[O-][n+]1cnc2c(c1)CN=C(c1ccccc1Cl)c1cc(Cl)ccc1-2`, the concentration for half-maximal inhibition (IC50) in assay [1] was 1.25 nM. Further, the ED50 in the assay on Mus musculus [2] is 0.65 mg/kg; in the assay filed under Mus musculus [3], 4.9 mg/kg.

As for `CN1C(=O)CN=C(c2ccccc2)c2cc(Cl)ccc21` [DIAZEPAM], the results for the ED50 in the assay with Mus musculus [2] and in the assay listed under Mus musculus [3] were 1.4 mg/kg and 2.6 mg/kg, respectively.

Values taken from ChEMBL document CHEMBL1122391, “2-benzazepines. 6. Synthesis and pharmacological properties of the metabolites of 9-chloro-7-(2-chlorophenyl)-5H-pyrimido[5,4-d] [2]benzazepine” (J Med Chem, 1983).
